Source: PubChem
An excerpt weighted towards active compounds, which were near 2.6% of everything screened.
Vif imaging – blocks HIV Vif function; HEK293T cells, Vif self-association by quenched fluorescence, imaging, 24 h; inhibition, % at 7.49 µM; actives 0.35% (n = 340,000); AID 602346; in the data active means inhibition above about 50%, passing the limit was not always enough
HIV Env fusion – inhibitors of HIV Env-mediated cell fusion | inhibition, % at 12.3 µM | HeLa-JRFL Env/CEM21 cell fusion, luciferase | actives 1.1% (n = 360,000);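 active means mean replicate inhibition score of at least 50 and every replicate individually at or above 50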;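 further: 0% = plate neutral controls and 100% = maraviroc near 300 nM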
FN deposition inh – fibronectin deposition inhibition. AH1F fibroblasts, Alexa488-fibronectin deposition fluorescence, overnight. inhibition, % at 12.6 µM. actives 0.086% (n = 350,000). AID 743247;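 active means mean inhibition across replicates of 30% or more, regardless of how many single replicates reach that level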;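 further: positive control wells lacked labelled fibronectin entirely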
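material = AH1F fibroblast monolayer depositing Alexa488-labelled fibronectin into matrix | amount = 10000 AH1F cells/well | buffer or medium = DMEM plus 2% serum, read in PBS | incubation = 1 h cell adhesion before compound, then overnight fibronectin incubation | detection = fluorescence at 485 nm excitation, 525 nm emission | evaluation = percent inhibition as loss of matrix-bound fibronectin fluorescence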
miR122 inh – blocks miR-122 activity in Huh7 sensor cells; Huh7 miR-122 Renilla luciferase sensor, 48 h; neutral wells = 0, positive control = 100; activation (reporter increase), % at 12.5 µM; actives 0.3% (n = 340,000); AID 602342;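 active means mean replicate activation score at least 90 and every replicate individually at or above 90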;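 further: higher luciferase means less miR-122 activity so hits act as miR-122 inhibitors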
Ecoli rRNA inh – selective bacterial rRNA inhibition in E. coli. E. coli WT GFP vs humanized-ribosome RFP mutants, fluorescence, 24 h; stronger effect = lower value; DMSO median 0, no signal -100. GFP signal change (wild-type ribosome), % (concentration not given with the values). actives 1.6% (n = 350,000). AID 720706;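 active means significant combined selectivity score with lowered wild-type GFP, culture density cut under 30%, mutant RFP and density less affected; inactive means any of these conditions unmet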
S100A4 inh HTS – inhibitors of human S100A4 binding to myosin IIA peptide; P26447; S100A4/TAMRA-MyoIIA peptide fluorescence polarization; inhibition, % at 10.7 µM; actives 0.14% (n = 360,000);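 active means mean inhibition of at least 70% across replicates, with every replicate also reaching that level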
Target sequence (P26447 whole entry, looked up): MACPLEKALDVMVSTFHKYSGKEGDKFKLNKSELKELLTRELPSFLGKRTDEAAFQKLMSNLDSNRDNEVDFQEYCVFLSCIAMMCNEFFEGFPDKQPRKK
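Compound dosing: one dose per compound; test system: human S100A4 monomer with TAMRA-labelled myosin IIA peptide; probe or stimulus: TAMRA-labelled myosin IIA heavy-chain peptide probe, 5 nM; medium: HEPES buffer with Ca2+, pH 7.2; schedule: 5 min incubation before reading; benchmarks: neutral control DMSO, positive control TFP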
Active calls of the source: *; i = inactive; ? = inconclusive; . = no result shown; [ ] = another dose, or the depositor's remark.

SMILES	Vif imaging	HIV Env fusion	FN deposition inh	miR122 inh	Ecoli rRNA inh	S100A4 inh HTS
COc1ccccc1NC(=O)N[C@@H]1CC[C@H](CC(=O)N[C@H](C)c2ccccc2)O[C@H]1CO	.	?	3	.	5	-7
C[C@H](CO)N1C[C@H](C)[C@@H](CN(C)Cc2ccncc2)Oc2c(NC(=O)NC3CCCCC3)cccc2C1=O	.	.	.	.	-4	.
CCOC(=O)C(C(C)=O)c1c(Br)c(O)c(O)c2c(C(=O)c3ccc(C)cc3)coc12 (stereo unspecified)	-14	108*	5	-3	.	.
CC(=O)N1[C@H](C(=O)NCc2ccccc2)[C@@H](CO)[C@@H]2Cn3c(cccc3=O)[C@@H]21	.	.	.	.	1	3
C[C@@H]1CN([C@H](C)CO)C(=O)Cc2cc(NC(=O)C3CCCCC3)ccc2O[C@H]1CN(C)C(=O)NC1CCCCC1	.	.	.	-2[16.7 µM]	0	8
C[C@H](CO)N1C[C@H](C)[C@@H](CN(C)Cc2ccccc2)Oc2c(NC(=O)C3CCCCC3)cccc2C1=O	-9	7[16.7 µM]	-23	44[16.7 µM]	-3	-2
CO[C@@H]1CN(C)C(=O)c2cc(NC(=O)NC3CCCC3)ccc2OC[C@H](C)N(CC2CC2)C[C@@H]1C	.	.	-7	.	3	7
CN(C)CCN(C(=O)c1ccc2c(c1)CCCC2)c1nc2c(F)cccc2s1	-8	10	-2	-6	-18*	8
CCCNC(=O)N1CC2(CN(C(=O)c3cccnc3)C2)c2c([nH]c3cc(OC)ccc23)[C@H]1CO	.	.	.	.	-1	.
Cn1c(=O)c2c(-c3ccccc3)n(-c3ccccc3F)cc2n(C)c1=O	-8	15	0	0	-4	-3
COc1ccccc1NS(=O)(=O)c1ccc(C(=O)NCCCN2CCOCC2)cc1	89*	.	-11	-1	13	2
Cc1c(/C=N/O)c2ccccn2c1C(=O)c1ccc(F)cc1	-1	30	10	-2	-28*	-7
S=C1SCN(Cc2cccnc2)CN1Cc1ccccc1	-5	-2	-3	4	-29*	-2
COC(=O)[C@@]1(Cc2ccc(F)cc2)[C@H]2c3cc(C(=O)N(C)C)n(CCO)c3C[C@H]2CN1C(=O)c1ccccc1	.	80*	.	.	20	-1
O=C1c2cccc(NCCNCCO)c2C(=O)c2cccc(NCCNCCO)c21	-17	59*	3	.	-14	16
Cc1cn2nc(N)c3ccccc3c2n1	.	-53	-2	5	.	.
CCCCc1cc(=O)oc2cc(OCc3cc(OC)c(OC)c(OC)c3)c(Cl)cc12	-4	-57	3	1	.	.
Cc1c(Cl)cccc1NC(=S)N(Cc1cccs1)C1CCCC1	5	21	.	.	-22*	0
CCc1c(C(=O)Nc2cc(C)cc(C)c2)[nH]c(C)c1C(C)=O	-3	-47	-2	121*	.	.
CCC(=O)Nc1cccc(-c2ccc(N3CCC(C)CC3)nn2)c1	-2	16	5	6	-6	-12
COc1ccc(S(=O)(=O)Nc2ccc3c(c2)CC(=O)N([C@@H](C)CO)C[C@H](C)[C@@H](CN(C)C(=O)NC2CCCCC2)O3)cc1	.	-2[16.7 µM]	.	5[16.7 µM]	6	-14
CCC(CO)n1c(=S)[nH]c2cc(OC)c(OC)cc2c1=O (stereo unspecified)	-4	-11	6	10	-22*	-1
C[C@]12c3[nH]c4ccccc4c3CCN1C(=O)C(CC(=O)NCc1ccco1)C[C@@H]2C(=O)N1CCOCC1 (stereo partly specified)	20	?	6	-3	5	24
Cc1cc2ncn(S(=O)(=O)N3CCCCC3)c2cc1C	-3	83*	1	-3	.	.
ONC(=Nc1ccccc1Cl)c1ccccc1Cl	-5	11	11	4	-32*	-7
SMILES	Vif imaging	HIV Env fusion	FN deposition inh	miR122 inh	Ecoli rRNA inh	S100A4 inh HTS
O=C(Nc1ccc(CN2CCOCC2)cc1)c1ccc(-c2cccc(Cl)c2)o1	-17	77*	-3	-5	.	.
COc1ccc(NC(=S)NCCc2ccccc2)c(OC)c1	.	.	.	0	-16	4
COc1ccc(S(=O)(=O)Nc2ccc3c(c2)CC(=O)N([C@@H](C)CO)C[C@H](C)[C@H](CN(C)S(=O)(=O)c2ccc(C)cc2)O3)cc1	.	96*[16.7 µM]	.	-8[16.7 µM]	3	5
NC1=C(Br)C(=O)c2ncccc2C1=O	0	?	9	10	-38	-6
O=C(CC1CC1)N1[C@H](CO)[C@H](c2ccccc2)C12CN(Cc1cc(F)ccc1F)C2	.	.	.	.	-6	28
CCOc1ccc(-n2c(-c3ccc(OC)cc3)c[n+]3c2CCCCC3)cc1	-2	67*	.	.	-47	4
CC(=O)NC[C@@H]1[C@@H](c2ccc(-c3cccc(F)c3)cc2)[C@H](CO)N1C(C)=O	.	.	.	7[16.7 µM]	-1	-7
Cc1ccccc1-c1ccc2c(c1)O[C@H](CN(C)C(=O)c1ccccn1)[C@H](C)CN([C@H](C)CO)S2(=O)=O	.	11[16.7 µM]	-7	33[16.7 µM]	-4	12
C[C@H](CO)N1C[C@H](C)[C@@H](CN(C)CC2CC2)Oc2c(NC(=O)c3ccc(-c4nccs4)cc3)cccc2C1=O	.	20[16.7 µM]	1	16[16.7 µM]	-8	-12
O=C(CNC(=S)N(Cc1ccccc1)Cc1ccccc1F)NCc1ccc(Cl)cc1	0	15	-2	.	-27*	2
O=C(c1ccc2c(c1)OCO2)N1CC2(C1)[C@H](c1ccccc1)[C@H](CO)N2C(=O)C1CCCC1	.	.	1	.	-3	11
CC(=O)N(C)C[C@H]1Oc2ncc(C#Cc3ccccc3F)cc2C(=O)N([C@H](C)CO)C[C@@H]1C	.	-2[16.7 µM]	2	3[16.7 µM]	-2	9
Cc1cc(C)c2nc(C(F)(F)F)nc(N3CCN(C(=O)c4ccco4)CC3)c2c1	-10	73*	15	-6	.	.
Cc1ccc(NC(=O)c2cc3c(s2)CCC3)cc1S(=O)(=O)N1CCOCC1	-19	58*	3	48	.	.
Cn1c(C(C(=O)NCC2CCCO2)N(CCc2ccccc2)C(=O)Cn2nnc3ccccc32)nc2ccccc21 (stereo unspecified)	-4	-30	-3	-7	-22*	1
Cc1ccc(OCc2nc(C#N)c(N3CCCCC3)o2)cc1	4	13	-6	.	-32*	-7
O=C(COC(=O)c1ccc(-c2ccc([N+](=O)[O-])cc2)o1)NC(=O)NC1CCCCC1	-6	0	-4	-2	-33*	4
COc1cccc(Nc2nc(C(N)COCc3ccccc3)cs2)n1 (stereo unspecified)	14	?	-3	3	-59	13
CCS(=O)(=O)N1CC2(CN(Cc3ccccc3OC)[C@@H](CO)c3c2c2ccc(OC)cc2n3C)C1	.	.	.	.	-3	.
Cn1nc(C(=O)Nc2ccc(S(=O)(=O)N3CCCCC3)cc2)c2ccccc2c1=O	9	8	1	-9	-21*	-5
